Results taken from PMC6436633 (ChemMedChem, 2018).
Like-named read-outs stand apart in the source and are kept apart here.

Assays:
PfPK5 [1] = target: T1, PfPK5 (Plasmodium falciparum, UniProt P61075); conditions: read-out: PfPK5 IC50; cited from earlier work
HuH7 cells = format: cell-based, human
PfPK5 [2] = target: T1, PfPK5; experiment: KINOMEscan active-site-directed competition binding assay, PfPK5; conditions: read-out: PfPK5 Kd(app), determined in duplicate, 0–30 μM
[3] = system: P. falciparum Dd2 asexual blood stage parasites; experiment: P. falciparum Dd2 asexual blood stage inhibition; format: cell-based, Plasmodium falciparum; conditions: read-out: blood stage parasite EC50, dose-response
How it was run: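 Asexual blood-stage P. falciparum Dd2 cultured with test compound in O-positive human blood for 72 h at 37 °C under 93% N2, 4% CO2, 3% O2, with 0.2% DMSO final. Nuclei then stained with SYBR Green I and fluorescence read. Data normalised to DMSO, with artesunate as positive control.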

PfPK5 [4] = target: T1, PfPK5; conditions: read-out: PfPK5 Kd; cited from earlier work

T1 sequence (P61075 whole entry): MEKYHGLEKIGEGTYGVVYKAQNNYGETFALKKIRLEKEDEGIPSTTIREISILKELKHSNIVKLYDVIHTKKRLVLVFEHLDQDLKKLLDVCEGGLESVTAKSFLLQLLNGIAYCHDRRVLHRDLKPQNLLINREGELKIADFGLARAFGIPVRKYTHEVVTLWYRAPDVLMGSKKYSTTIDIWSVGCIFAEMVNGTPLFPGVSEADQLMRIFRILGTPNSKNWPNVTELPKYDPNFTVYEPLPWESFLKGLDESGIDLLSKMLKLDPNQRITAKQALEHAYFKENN

Structure (SMILES) | IC50 (PfPK5 [1]) | EC50 (HuH7 cells) | Kd (PfPK5 [2]) | EC50 [3] | Kd (PfPK5 [4])
O=C1Nc2ccccc2/C1=C1/Nc2ccccc2/C1=N\O [indirubin-3´-monoxime] | 6 µM | – | – | – | –
Nc1nc(Nc2ccc(S(N)(=O)=O)cc2)nn1C(=S)Nc1c(F)cccc1F [Compound 1a] | – | 67 µM | 0.37 µM | 0.14 µM | 0.32 µM
CC(C)[C@H](CO)Nc1nc(Nc2cccc(Cl)c2)c2ncn(C(C)C)c2n1 [Purvalanol A, purvalanol A] | 8 µM | – | – | – | –
